Experiments:
Ovis aries [1] = experiment: Duration of spinal anesthesia at the anal region was measured in sheep at dose 10(mg/kg); assay type: functional
Ovis aries [2] = experiment: Duration of spinal anesthesia at the digits of the hind limbs was measured in sheep at dose 10(mg/kg); assay type: functional, Hindlimb
Ovis aries [3] = experiment: Duration of spinal anesthesia at the weight support was measured in sheep at dose 10(mg/kg); assay type: functional
Ovis aries [4] = experiment: Onset of spinal anesthesia at the digits of the hind limbs was measured in sheep at dose 10 (mg/kg); assay type: functional, Hindlimb
Ovis aries [5] = experiment: Onset of spinal anesthesia at the anal region was measured in sheep at dose 10(mg/kg); assay type: functional
Mus musculus [6] = experiment: Acute CNS toxicity against arrhythmogenic effects of chloroform in mice after sc administration.; assay type: functional; details: Central nervous system
Mus musculus [7] = experiment: Antiarrhythmic activity against arrhythmogenic effects of chloroform in mice after sc administration.; assay type: functional; details: Heart
Outline: (§1)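 At 20 min they were exposed to chloroform until respiratory arrest, then given a thoracotomy. Leads I and II plus an epicardial ECG were recorded for 30–40 s. Tachycardia was defined as ≥5 s with a ventricular rate >520 beats/min; absence meant protection.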

Ovis aries [8] = experiment: Duration of spinal anesthesia at the anal region was measured in sheep at dose.40(mg/kg); assay type: functional
Outline: (§2)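 Sterile solutions held 20 mg/mL base (2%) and 50 mg/mL glucose, made from the salts and adjusted to pH 6.1–6.5 with dilute NaOH. 2 mL was injected intrathecally in sheep. Onset of block was recorded at the anal region and hind-limb digits. Duration of pain block at both sites and of loss of weight support was noted. 5% glucose served as vehicle control.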

Ovis aries [9] = experiment: Duration of spinal anesthesia at the weight support was measured in sheep at dose.40(mg/kg); assay type: functional; outline: as §2
Ovis aries [10] = experiment: Onset of spinal anesthesia at the anal region was measured in sheep at dose 40(mg/kg); assay type: functional; outline: as §2
Ovis aries [11] = experiment: Onset of spinal anesthesia at the digits of the hind limbs was measured in sheep at dose 40(mg/kg); assay type: functional, Hindlimb; outline: as §2
[12] = Therapeutic index is defined as the ratio of ED50(ataxia)/ED50(protection); details: read-out: Therapeutic index
Outline: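 Ratio of ED50 for ataxia to ED50 for protection against chloroform-induced ventricular tachycardia in mice. Both ED50 values were derived by Berkson's logit chi-square method from percent responders across dose groups.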

Ovis aries [13] = experiment: Duration of spinal anesthesia at the digits of the hind limbs was measured in sheep at dose.40(mg/kg); assay type: functional, Hindlimb; outline: as §2
Mus musculus [14] = experiment: Acute CNS toxicity against arrhythmogenic effects of chloroform in mice after sc administration; assay type: functional; details: Central nervous system
Mus musculus [15] = experiment: Antiarrhythmic activity against arrhythmogenic effects of chloroform in mice after sc administration; assay type: functional; details: Heart; outline: as §1
Ovis aries [16] = experiment: Onset of spinal anesthesia at the anal region was measured in sheep at dose 30(mg/kg); assay type: functional
Ovis aries [17] = experiment: Onset of spinal anesthesia at the digits of the hind limbs was measured in sheep at dose 30(mg/kg); assay type: functional, Hindlimb
Ovis aries [18] = experiment: Duration of spinal anesthesia at the anal region was measured in sheep at dose 40(mg/kg); assay type: functional; outline: as §2
Ovis aries [19] = experiment: Duration of spinal anesthesia at the digits of the hind limbs was measured in sheep at dose 40(mg/kg); assay type: functional, Hindlimb; outline: as §2
Ovis aries [20] = experiment: Duration of spinal anesthesia at the weight support was measured in sheep at dose 40(mg/kg); assay type: functional; outline: as §2
Ovis aries [21] = experiment: Duration of spinal anesthesia at the anal region was measured in sheep at dose. 40 mg/kg; 50-300; assay type: functional; outline: as §2
Ovis aries [22] = experiment: Duration of spinal anesthesia at the digits of the hind limbs was measured in sheep at dose. 40 mg/kg; 0-140; assay type: functional, Hindlimb; outline: as §2
Ovis aries [23] = experiment: Duration of spinal anesthesia at the weight support was measured in sheep at dose. 40 mg/kg; 0-165; assay type: functional; outline: as §2
Ovis aries [24] = experiment: Onset of spinal anesthesia at the anal region was measured in sheep at dose 40(mg/kg); 5-50; assay type: functional; outline: as §2
Ovis aries [25] = experiment: Onset of spinal anesthesia at the digits of the hind limbs was measured in sheep at dose 40 (mg/kg); 5-50

CCCCNc1ccc(C(=O)OCCN(C)C)cc1 [TETRACAINE]
Duration of block (Ovis aries [1]): 302 min | Duration of block (Ovis aries [2]): 285 min | Duration of block (Ovis aries [3]): 458 min | Onset of block (Ovis aries [4]): 1.2 min | Onset of block (Ovis aries [5]): 1.13 min

CCN(CC)CC(=O)N(CCN)c1c(C)cccc1C
ED50 (Mus musculus [6]): 560 µmol/kg | ED50 (Mus musculus [7]): 120 µmol/kg | Duration of block (Ovis aries [8]): 270 min | Duration of block (Ovis aries [9]): 195 min | Onset of block (Ovis aries [10]): 5 min | Onset of block (Ovis aries [11]): 15 min | selectivity ratio [12]: 4.7 | Duration of block (Ovis aries [13]): 132 min

CCN(CC)CC(=O)Nc1c(C)cccc1C [LIDOCAINE]
ED50 (Mus musculus [14]): 180 µmol/kg | ED50 (Mus musculus [15]): 210 µmol/kg | Onset of block (Ovis aries [16]): 1 min | Onset of block (Ovis aries [17]): 1.4 min

CCN(CC)CCN(C(=O)CN1C(=O)c2ccccc2C1=O)c1c(C)cccc1C
ED50 (Mus musculus [14]): 10 µmol/kg | ED50 (Mus musculus [15]): 10 µmol/kg | selectivity ratio [12]: 1

Cc1cccc(C)c1N(CCN)C(=O)CN
ED50 (Mus musculus [6]): 1050 µmol/kg | ED50 (Mus musculus [7]): 390 µmol/kg | selectivity ratio [12]: 2.7

CCN(CC)CC(=O)N(CC)c1c(C)cccc1C
ED50 (Mus musculus [6]): 210 µmol/kg | ED50 (Mus musculus [7]): 140 µmol/kg | selectivity ratio [12]: 1.5

CCOCCN(C(=O)CN(CC)CC)c1c(C)cccc1C
ED50 (Mus musculus [6]): 80 µmol/kg | ED50 (Mus musculus [7]): 60 µmol/kg | selectivity ratio [12]: 1.3

Cc1cccc(C)c1NC(=O)C(C)N (centres undefined) [TOCAINIDE]
ED50 (Mus musculus [14]): 760 µmol/kg | ED50 (Mus musculus [15]): 550 µmol/kg | selectivity ratio [12]: 1.4

CCN(CC)CC(=O)N(CCO)c1c(C)cccc1C
ED50 (Mus musculus [6]): 490 µmol/kg | ED50 (Mus musculus [7]): 180 µmol/kg | selectivity ratio [12]: 2.7

OC[C@H]1OC(O)[C@H](O)[C@@H](O)[C@@H]1O (some centres undefined) [DEXTROSE]
Duration of block (Ovis aries [18]): 0 min | Duration of block (Ovis aries [19]): 0 min | Duration of block (Ovis aries [20]): 0 min

Cc1cccc(C)c1NC(=O)CN [GLYCINEXYLIDIDE]
ED50 (Mus musculus [14]): 620 µmol/kg | ED50 (Mus musculus [15]): 840 µmol/kg | selectivity ratio [12]: 0.7

CCCN(C(=O)CN(CC)CC)c1c(C)cccc1C
ED50 (Mus musculus [6]): 150 µmol/kg | ED50 (Mus musculus [7]): 170 µmol/kg | selectivity ratio [12]: 0.9

CCN(CC)CCN(C(=O)CN)c1c(C)cccc1C
ED50 (Mus musculus [6]): 1130 µmol/kg | ED50 (Mus musculus [7]): 690 µmol/kg | Duration of block (Ovis aries [21]): 50 min | Duration of block (Ovis aries [22]): 0 min | Duration of block (Ovis aries [23]): 0 min | Onset of block (Ovis aries [24]): 19 min | selectivity ratio [12]: 1.6 | Onset of block (Ovis aries [25]): 19 min

CCOCCN(C(=O)CN)c1c(C)cccc1C
ED50 (Mus musculus [6]): 170 µmol/kg | ED50 (Mus musculus [7]): 190 µmol/kg | selectivity ratio [12]: 0.9

CCN(CC)CCN(C(=O)CN(CC)CC)c1c(C)cccc1C
ED50 (Mus musculus [14]): 600 µmol/kg | ED50 (Mus musculus [15]): 460 µmol/kg | Duration of block (Ovis aries [8]): 0 min | Duration of block (Ovis aries [9]): 0 min | selectivity ratio [12]: 1.3 | Duration of block (Ovis aries [13]): 0 min

Cc1cccc(C)c1N(CCO)C(=O)CN
ED50 (Mus musculus [14]): 1080 µmol/kg | ED50 (Mus musculus [15]): 1260 µmol/kg | selectivity ratio [12]: 0.9
